Experimental data reported in article PMC12080315 (Chemistry (Weinheim an Der Bergstrasse, Germany), 2025).
“Also recorded” adds a separate entry of the source.

How the values were obtained:
recombinant FTase = recombinant FTase (Homo sapiens, UniProt P49354+P49356); test: Fluorescent in vitro FTase inhibition assay; assay type: biochemical; conditions: for selectivity for FTase over GGTase I: ratio of K i values GGTase I / FTase
Method in brief: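 Recombinant FTase (25–37 nM) was reacted with dansyl-labelled K-Ras4B C-terminal peptide (1 µM) and FPP (5 µM), with test compound at 0–500 µM. Enzyme, substrates and compound were spotted separately, then buffer was added to start the reaction. Fluorescence (ex 340/em 520 nm) was followed for 5 min. n = 3, SEM.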

recombinant GGTase I = recombinant GGTase I (Homo sapiens, UniProt P49354+P53609); test: Fluorescent in vitro GGTase I inhibition assay; assay type: biochemical
Sequence of recombinant GGTase I (P53609 whole entry, one chain of several): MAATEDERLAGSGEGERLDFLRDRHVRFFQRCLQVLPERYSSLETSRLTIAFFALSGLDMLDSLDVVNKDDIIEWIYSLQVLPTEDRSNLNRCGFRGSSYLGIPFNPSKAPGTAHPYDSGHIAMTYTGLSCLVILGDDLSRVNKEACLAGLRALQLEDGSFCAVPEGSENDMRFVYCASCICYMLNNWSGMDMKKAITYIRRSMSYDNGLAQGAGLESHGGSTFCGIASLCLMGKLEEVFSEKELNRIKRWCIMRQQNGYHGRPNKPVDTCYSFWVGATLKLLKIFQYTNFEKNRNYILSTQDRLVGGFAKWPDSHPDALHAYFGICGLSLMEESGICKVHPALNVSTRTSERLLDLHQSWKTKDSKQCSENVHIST
Method in brief: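 Recombinant GGTase I (25–37 nM) was run with dansyl-labelled K-Ras C-terminal peptide (1 µM) and test compound at 0–500 µM. GGPP was diluted to a 110 µM working stock before use. Buffer was 50 mM Tris-HCl pH 7.5 with MgCl2, ZnCl2, dodecyl maltoside and DTT, at 37 °C. Fluorescence kinetics (ex 340/em 520 nm) were recorded over 5 min. n = 3, SEM.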

MiaPaCa2 cells = test: Antiproliferative activity, trypan blue cell viability assay; assay type: cell-based, human; conditions: for IC50: Homo sapiens, MIA PaCa-2, 72 h, read-out: IC50, antiproliferation activity
Method in brief: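 MiaPaCa2 cells (K-Ras G12C) seeded at 1×10³ cells/well and left overnight at 37 °C, 5% CO2. Next day they were given various concentrations of test compound and incubated 72 h at 37 °C, 5% CO2. A trypan blue assay followed, […]. Sotorasib served as positive control. n = 3, mean ± SEM.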

Rap1 geranylgeranylation = test: Gel-shift assay; assay type: cell-based, human; conditions: MiaPaca‐2 cells, 48 hours, 30 and 100 µM
Method in brief: (§1)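 MiaPaCa2 cells were grown in DMEM with 10% heat-inactivated FBS and 1% penicillin-streptomycin. They were treated 48 h with vehicle or test compound at 30 and 100 µM; the positive control, a dual FTase/GGTase I inhibitor, was used at 10 and 30 µM. Cells were PBS-washed and lysed with protease and phosphatase inhibitors. Lysates ran on 4–20% SDS-PAGE gel-shift blots, probed with anti-K-Ras or anti-Rap1A+B, plus anti-vinculin.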

K‐Ras prenylation = test: Gel-shift assay; assay type: cell-based, human; conditions: MiaPaca‐2 cells, 48 hours, 30 and 100 µM
Method in brief: as §1

Sequence of recombinant FTase (P49356 whole entry, one chain of several): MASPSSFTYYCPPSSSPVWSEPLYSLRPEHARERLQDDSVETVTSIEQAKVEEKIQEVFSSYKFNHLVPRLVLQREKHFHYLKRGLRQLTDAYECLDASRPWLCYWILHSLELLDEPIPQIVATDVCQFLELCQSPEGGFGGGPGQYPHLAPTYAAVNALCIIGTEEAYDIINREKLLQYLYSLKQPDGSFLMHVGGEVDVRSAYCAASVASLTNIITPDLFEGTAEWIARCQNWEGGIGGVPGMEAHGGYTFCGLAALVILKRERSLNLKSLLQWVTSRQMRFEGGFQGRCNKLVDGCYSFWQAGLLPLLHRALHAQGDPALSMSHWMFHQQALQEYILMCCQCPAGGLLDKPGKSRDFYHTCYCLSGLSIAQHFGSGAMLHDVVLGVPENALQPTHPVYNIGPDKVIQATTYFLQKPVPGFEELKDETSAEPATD

| SMILES | Ki (recombinant FTase) [µM] | IC50 (recombinant GGTase I) [µM] | IC50 (recombinant FTase) [µM] | Ki (recombinant GGTase I) [µM] | also measured |
| --- | --- | --- | --- | --- | --- |
| CSCC[C@H](NC(=O)NC1(c2ccccc2)CCN(Cc2cnc[nH]2)CC1)C(=O)O [Compound 1, ((1‐((1H‐Imidazol‐5‐yl)methyl)‐4‐phenylpiperidin‐4‐yl)carbamoyl)‐L‐methionine] | 0.79 ± 0.045 | > 500 | – | – | – |
| COC(=O)[C@H](CCSC)NC(=O)NC1(c2ccccc2)CCN(Cc2cncn2Cc2ccc(N=[N+]=[N-])cc2)CC1 [Compound 2, Methyl ((1‐((1‐(4‐azidobenzyl)‐1H‐imidazol‐5‐yl)methyl)‐4‐phenylpiperidin‐4‐yl)carbamoyl)‐L‐methioninate] | – | – | – | – | IC50 (MiaPaCa2 cells): 0.1 to 1 µM; IC50 relative to that of sotorasib (MiaPaCa2 cells; MiaPaCa2 cells, 72 hours): approximately 10 fold; inhibition of geranylgeranylation (processing) of Rap1 in cells (Rap1 geranylgeranylation): inhibited; also recorded: inhibit the processing; inhibition of prenylation (processing) of K‐Ras in cells (K‐Ras prenylation): able to inhibit; also recorded: inhibit the processing |
| CSCC[C@H](NC(=O)NC1(c2ccccc2)CCN(Cc2cncn2Cc2ccc(N=[N+]=[N-])cc2)CC1)C(=O)O [Compound 3, ((1‐((1‐(4‐Azidobenzyl)‐1H‐imidazol‐5‐yl)methyl)‐4‐phenylpiperidin‐4‐yl)carbamoyl)‐L‐methionine] | 0.0021 ± 0.0005 | 6.48 | 0.35 | 0.21 | increase in potency for FTase compared to 1 (recombinant FTase; ratio of K i values): 376 fold; selectivity for FTase over GGTase I (recombinant FTase): 100 fold |
| COC(=O)[C@H](CCSC)NC(=O)NC1(c2ccccc2)CCN(Cc2cncn2Cc2ccc(-n3cc(COCCCCCCNC(=O)c4ccc(N)cc4)nn3)cc2)CC1 [Compound 4c, Methyl ((1‐((1‐(4‐(4‐(((6‐(4‐aminobenzamido)hexyl)oxy)methyl)‐1H‐1,2,3‐triazol‐1‐yl)benzyl)‐1H‐imidazol‐5‐yl)methyl)‐4‐phenylpiperidin‐4‐yl)carbamoyl)‐L‐methioninate] | – | – | – | – | inhibition of geranylgeranylation (processing) of Rap1 in cells (Rap1 geranylgeranylation): inhibited; also recorded: more potent than 2; also recorded: inhibit the processing; also recorded: disrupt the processing; inhibition of prenylation (processing) of K‐Ras in cells (K‐Ras prenylation): able to inhibit; also recorded: inhibit the processing; also recorded: disrupt the processing |
| COC(=O)[C@H](CCSC)NC(=O)NC1(c2ccccc2)CCN(Cc2cncn2Cc2ccc(-n3cc(COCCCCCCNC(=O)c4ccc(NC(=N)N)cc4)nn3)cc2)CC1 [Compound 4d, Methyl ((1‐((1‐(4‐(4‐(((6‐(4‐guanidinobenzamido)hexyl)oxy)methyl)‐1H‐1,2,3‐triazol‐1‐yl)benzyl)‐1H‐imidazol‐5‐yl)methyl)‐4‐phenylpiperidin‐4‐yl)carbamoyl)‐L‐methioninate] | – | – | – | – | inhibition of geranylgeranylation (processing) of Rap1 in cells (Rap1 geranylgeranylation): did not inhibit |
| COC(=O)[C@H](CCSC)NC(=O)NC1(c2ccccc2)CCN(Cc2cncn2Cc2ccc(-n3cc(COCCCCCCNC(=O)c4ccc(C(=N)N)cc4)nn3)cc2)CC1 [Compound 4e, Methyl ((1‐((1‐(4‐(4‐(((6‐(4‐carbamimidoylbenzamido)hexyl)oxy)methyl)‐1H‐1,2,3‐triazol‐1‐yl)benzyl)‐1H‐imidazol‐5‐yl)methyl)‐4‐phenylpiperidin‐4‐yl)carbamoyl)‐L‐methioninate] | – | – | – | – | inhibition of geranylgeranylation (processing) of Rap1 in cells (Rap1 geranylgeranylation): did not inhibit |
| CSCC[C@H](NC(=O)NC1(c2ccccc2)CCN(Cc2cncn2Cc2ccc(-n3cc(COCCCCCCNC(=N)N)nn3)cc2)CC1)C(=O)O [Compound 5a, ((1‐((1‐(4‐(4‐(((6‐Guanidinohexyl)oxy)methyl)‐1H‐1,2,3‐triazol‐1‐yl)benzyl)‐1H‐imidazol‐5‐yl)methyl)‐4‐phenylpiperidin‐4‐yl)carbamoyl)‐L‐methionine] | 0.0017 ± 0.0005 | 7.84 | 0.29 | 0.25 ± 0.05 | selectivity for FTase over GGTase I (recombinant FTase): 147 fold |
| CSCC[C@H](NC(=O)NC1(c2ccccc2)CCN(Cc2cncn2Cc2ccc(-n3cc(COCCCCCCN)nn3)cc2)CC1)C(=O)O [Compound 5b, ((1‐((1‐(4‐(4‐(((6‐Aminohexyl)oxy)methyl)‐1H‐1,2,3‐triazol‐1‐yl)benzyl)‐1H‐imidazol‐5‐yl)methyl)‐4‐phenylpiperidin‐4‐yl)carbamoyl)‐L‐methionine] | 0.0038 ± 0.0011 | 2.4 | 0.63 | 0.077 ± 0.051 | selectivity for FTase over GGTase I (recombinant FTase): 20 fold |
| CSCC[C@H](NC(=O)NC1(c2ccccc2)CCN(Cc2cncn2Cc2ccc(-n3cc(COCCCCCCNC(=O)c4ccc(N)cc4)nn3)cc2)CC1)C(=O)O [Compound 5c, ((1‐((1‐(4‐(4‐(((6‐(4‐Aminobenzamido)hexyl)oxy)methyl)‐1H‐1,2,3‐triazol‐1‐yl)benzyl)‐1H‐imidazol‐5‐yl)methyl)‐4‐phenylpiperidin‐4‐yl)carbamoyl)‐L‐methionine] | 0.0046 ± 8e-05 | 0.09 | 0.752 | 0.0029 ± 0.0007 | – |
| CSCC[C@H](NC(=O)NC1(c2ccccc2)CCN(Cc2cncn2Cc2ccc(-n3cc(COCCCCCCNC(=O)c4ccc(NC(=N)N)cc4)nn3)cc2)CC1)C(=O)O [Compound 5d, ((1‐((1‐(4‐(4‐(((6‐(4‐Guanidinobenzamido)hexyl)oxy)methyl)‐1H‐1,2,3‐triazol‐1‐yl)benzyl)‐1H‐imidazol‐5‐yl)methyl)‐4‐phenylpiperidin‐4‐yl)carbamoyl)‐L‐methionine] | 0.0018 ± 0.0004 | 0.096 | 0.3 | 0.0031 ± 0.0005 | – |
| CSCC[C@H](NC(=O)NC1(c2ccccc2)CCN(Cc2cncn2Cc2ccc(-n3cc(COCCCCCCNC(=O)c4ccc(C(=N)N)cc4)nn3)cc2)CC1)C(=O)O [Compound 5e, ((1‐((1‐(4‐(4‐(((6‐(4‐Carbamimidoylbenzamido)hexyl)oxy)methyl)‐1H‐1,2,3‐triazol‐1‐yl)benzyl)‐1H‐imidazol‐5‐yl)methyl)‐4‐phenylpiperidin‐4‐yl)carbamoyl)‐L‐methionine] | 0.002 ± 0.0002 | 0.53 | 0.33 | 0.017 ± 0.005 | – |
| C#CCOCCCCCCNC(=N)N [Compound 12, 1‐(6‐(Prop‐2‐yn‐1‐yloxy)hexyl)guanidine] | – | – | > 500 | – | – |
| C#CCOCCCCCCNC(=O)c1ccc(C(=N)N)cc1 [Compound 13, 4‐Carbamimidoyl‐N‐(6‐(prop‐2‐yn‐1‐yloxy)hexyl)benzamide] | – | > 500 | > 500 | – | antiproliferative activity (result in words) (MiaPaCa2 cells; MiaPaCa2 cells, 72 hours, trypan blue assay): inactive |
| C=CC(=O)N1CCN(c2nc(=O)n(-c3c(C)ccnc3C(C)C)c3nc(-c4c(O)cccc4F)c(F)cc23)[C@@H](C)C1 [sotorasib, reference compound] | – | – | – | – | IC50 (MiaPaCa2 cells): 0.01 to 0.1 µM |
